Screening results as filed in PubChem.
RGS4 inh = inhibitors of human RGS4; P49798; HEK293 M3R/RGS4 inducible, Fluo-4 calcium flux; hits give high values; triggered by carbachol at its EC20; B-score at 10 µM; 310,000 compounds, 0.45% hits; AID 463165;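 active means B-score, a plate-corrected calcium signal, over three deviations above library mean, with baseline fluorescence within five deviations of library mean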;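 further: RGS4 expression induced by doxycycline in cells with stable M3 receptor; B-score is computed from the integrated fluorescence ratio over baseline after carbachol; higher B-score means a larger calcium signal and so more RGS4 inhibition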
MrgX1 PAM = human MrgX1 positive allosteric modulation, primary screen; MrgX1-HEK293, Fluo-4 calcium flux, FDSS; hits give high values; B-score at 10 µM; 310,000 compounds, 0.63% hits; AID 588675;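 active means plate-corrected calcium response at least 3 library SD above typical, normal starting fluorescence, not activating the receptor alone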;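 further: compound read alongside a low EC10 to EC30 dose of BAM8-22 agonist; peak minus trough fluorescence over baseline measured at the second addition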
Target sequence (Q96LB2 whole entry, looked up): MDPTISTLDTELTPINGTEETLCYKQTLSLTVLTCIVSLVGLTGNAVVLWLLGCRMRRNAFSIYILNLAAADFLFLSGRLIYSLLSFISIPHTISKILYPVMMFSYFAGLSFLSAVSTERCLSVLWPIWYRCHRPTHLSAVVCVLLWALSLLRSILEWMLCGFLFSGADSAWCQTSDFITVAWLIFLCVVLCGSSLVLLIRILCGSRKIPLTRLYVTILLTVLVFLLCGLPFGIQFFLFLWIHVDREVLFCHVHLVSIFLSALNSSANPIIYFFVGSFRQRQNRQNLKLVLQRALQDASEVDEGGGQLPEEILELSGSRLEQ
MrgX1 ag = activates human MrgX1 receptor signaling; MrgX1-HEK293 cells, Fluo-4 calcium fluorescence, agonist mode; hits give high values; B-score at 10 µM; 310,000 compounds, 0.44% hits; AID 588627; Q96LB2;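 active means calcium response B-score plate-corrected fluorescence ratio at least 3 library SD, with starting fluorescence B-score inside 5 SD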
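Test system: HEK293 cells stably expressing human MrgX1 receptor; amount: 15,000 cells per well; doses: compound delivered in addition one of three; times: overnight plating before 1 h dye loading; detection: Fluo-4 NW calcium-flux fluorescence, kinetic read; read-out basis: B-scored fluorescence response ratio; controls: positive and negative controls per plate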
MrgX1 antag = antagonists of human MrgX1 receptor; B-score at 10 µM; AID 588676; MRGX1-HEK293 calcium flux, Fluo-4, BAM8-22 antagonism; hits give low values; Q96LB2; 310,000 compounds, 1.3% hits;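 active means calcium-response B-score plate-corrected more than 3 library SD below zero, starting fluorescence within 5 deviations, no agonist response on first addition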;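 further: peak minus trough fluorescence over baseline after final BAM8-22 challenge near maximal dose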
RGS4 pot = RGS4 potentiation or activation. HEK293 M3R/inducible RGS4, carbachol calcium flux Fluo4; hits give low values. B-score at 10 µM. 310,000 compounds, 0.92% hits. AID 463111;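 active means B-score of the integrated calcium signal more than 4 SD below the library mean, with starting fluorescence not abnormally high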;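 further: negative B-score means reduced calcium response which marks RGS4 activation or potentiation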
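Test system: HEK293 cells with stable M3R and inducible RGS4; also added: carbachol at ECmax as muscarinic agonist stimulus; schedule: dye loading 30 min 37 °C, buffer rest 30 min RT; technique: kinetic calcium fluorescence imaging with Fluo4-AM dye, 2 µM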
Active calls of the source: *; i = inactive; · = not tested or not shown. Sampled rows, rich in hits. Any-hit rate of the full collection: about 3.5%.

SMILES | RGS4 inh | MrgX1 PAM | MrgX1 ag | MrgX1 antag | RGS4 pot
CN(C)CCCN(C(=O)CCS(=O)(=O)c1ccccc1)c1nc2cc3c(cc2s1)OCO3 | i | i | i | i | -8.2*
O=C(COc1ccccc1F)NNC(=O)c1cccc(-n2cccc2)c1 | i | i | i | -5* | i
Cc1cc(C)c2nc(C)cc(N/N=C/c3ccc(O)cc3)c2c1 | i | i | i | i | -7.4*
CC(C)CNC(=O)/C(C#N)=C1\N=C(NC(=O)c2ccco2)c2ccccc21 | i | i | i | -4.8* | i
CCCc1cc(-c2nc(N)ncc2-c2ccc3c(c2)OCCCO3)c(O)cc1OC | i | i | i | i | -9.2*
CC(C)COc1cccc(-c2cc(C(=O)N/N=C/c3ccncc3)c3ccccc3n2)c1 | i | i | i | i | -7.4*
CCN(CC)S(=O)(=O)c1ccc(Cl)c(C(=O)Oc2cccc(-c3cnc4ccccc4n3)c2)c1 | i | i | i | i | -7.1*
CC(=O)c1ccc(NC(=O)CCNC(=O)c2ccc(Cl)cc2)cc1 | i | i | i | i | i
CN1CCN(C2=C(NS(=O)(=O)c3cccs3)C(=O)c3ccccc3C2=O)CC1 | i | i | i | i | i
COc1cc(C2Oc3cc(C4Oc5cc(O)cc(O)c5C(=O)C4O)ccc3OC2CO)ccc1O (stereo unspecified) | i | 8.8* | i | i | i
CC(=O)CSc1ccc(-c2nc3cc(C)c(C)cc3[nH]2)cn1 | i | i | i | i | i
CC(=O)N1N=C(c2ccncc2)CC1c1ccccc1O (stereo unspecified) | i | i | i | -7.5* | i
COc1c(C)cccc1C(=O)NC(=S)Nc1ccccc1N1CCCC1 | i | i | i | i | -7.6*
CCCCNC(=O)c1ccc(NS(=O)(=O)c2ccc3[nH]c(=O)[nH]c3c2)cc1 | i | i | i | i | i
CCOC(=O)C1CCCN(C(=O)c2ccc(S(=O)(=O)N3CCCC3)cc2)C1 (stereo unspecified) | i | i | i | i | i
COc1ccccc1NS(=O)(=O)c1cc([N+](=O)[O-])ccc1N/N=C/c1sc(N2CCOCC2)nc1-c1ccccc1 | i | i | i | -8* | i
Cc1ccc(C)n1NC(=O)c1cccc(Cl)c1 | i | i | i | i | i
Cc1ccc(CSc2nc3ccccc3cc2C=O)cc1 | i | i | i | i | -8.3*
CCOc1cc(/C=N/NC(=O)C(O)(c2ccccc2)c2ccccc2)ccc1OC(=O)c1ccco1 | i | i | i | i | -10*
CCN(CC)C(=O)Oc1ccc2oc(=O)cc(-c3cc4cccc(OC)c4o3)c2c1 | i | i | i | i | -7.2*
c1cc2c3c(cccc3c1)NC1(CCC3(CC1)Nc1cccc4cccc(c14)N3)N2 | i | 7* | i | i | -8.2*
C/C(CCC(C)C)=N\Nc1cc(C)c2ccccc2n1 | i | 10* | i | i | i
O=C1C(=O)N(CCc2c[nH]c3ccccc23)C(c2cccnc2)/C1=C(/O)c1ccccc1 (stereo unspecified) | i | i | i | i | i
Cc1c(C(=O)O)cccc1-n1c(C)cc(/C=C(/C#N)C(=O)NCc2ccccc2)c1C | i | i | i | i | i
c1ccc(-c2nc(N3CCOCC3)cc(N3CCOCC3)n2)cc1 | i | i | i | i | i
SMILES | RGS4 inh | MrgX1 PAM | MrgX1 ag | MrgX1 antag | RGS4 pot
CCOC(=O)N1CCc2c(sc3c2C(=O)NC(c2ccccc2)N3)C1 (stereo unspecified) | i | i | i | i | i
COc1ccc(NC(=O)c2cccc(S(=O)(=O)N3CCN(C)CC3)c2)c(OC)c1 | i | i | i | i | i
COC(=O)Cn1cc(C(=O)C(C)(C)C)c2ccccc21 | i | i | i | i | i
CN1C(=O)/C(=C\c2ccc(N(C)C)cc2)OC1=S | i | i | 63* | i | i
COc1ccc(Br)cc1S(=O)(=O)NCc1ccccc1 | i | i | i | -4.9* | i
C/C(=N\Nc1nc(C)c(C)s1)c1ccc([N+](=O)[O-])cc1 | i | i | i | i | i
